Experimental data taken from publication PMC10824272 (Biomedicine & pharmacotherapy = Biomedecine & …, 2023).
Values joined by “and” are separate entries in the source; they are usually repeats but may differ in a detail not shown here. Equal values may be shown once.

Experiments:
[1] = tested on: SW480 cells; assay: Cell viability; type: cell-based, human; conditions: even at 25μM
[2] = tested on: SW480^cld1 cells; assay: Anoikis-induced apoptosis assay; type: cell-based; conditions: claudin-1 overexpressed SW480^cld1
Outline: (§1)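 Anoikis induced by plating cells on poly-HEMA-coated culture plates. Apoptosis quantified with a cell death detection ELISA. Parental lines were cultured in RPMI with 10% FBS. Claudin-1-overexpressing SW480 and claudin-1-knockdown SW620 derivatives were used.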

[3] = tested on: HCT116 cells; assay: Anoikis-induced apoptosis assay; type: cell-based, human; conditions: claudin-1 deficient HCT116
[4] = tested on: SW620^1C cells; assay: Anoikis-induced apoptosis assay; type: cell-based, human; conditions: claudin-1 knockdown SW620^1C
Outline: as §1

[5] = tested on: SW480^cld1 cells; assay: Transwell matrigel invasion assay; type: cell-based, human; conditions: PDS-0330 25μM; P < 0.0001 vs control and 20A
[6] = tested on: SW480^cld1 xenograft tumor; assay: Subcutaneous xenograft tumor study; type: in vivo, athymic nude mice
Outline: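 Cells implanted subcutaneously in athymic nude mice, n = 5 per group, vehicle controls. For SW480cld1 with I-6, once-weekly dosing started 10 days after implantation, once tumors were palpable, for two weeks. Caliper volume over time, formula […]. Ki67 and cleaved PARP by IHC. Behavior and body weight monitored.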

[7] = Metabolic stability, phase I; type: in vitro ADME, human
Outline: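 Phase I stability in human liver microsomes (20 mg/ml stock), 100 mM potassium phosphate pH 7.4, 10 mM MgCl2, 2 mM NADPH. Mix pre-incubated 10 min at 37 °C. Output is percent parent remaining per time point. Elimination rate constant taken from first-order plot of ln area ratio versus time.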

[8] = biological target: T1, human claudin-19 (Homo sapiens, UniProt Q8N6F1); assay: Microscale thermophoresis; type: binding; conditions: 25 °C, duplicate acquisitions
T1 sequence (Q8N6F1 1-224): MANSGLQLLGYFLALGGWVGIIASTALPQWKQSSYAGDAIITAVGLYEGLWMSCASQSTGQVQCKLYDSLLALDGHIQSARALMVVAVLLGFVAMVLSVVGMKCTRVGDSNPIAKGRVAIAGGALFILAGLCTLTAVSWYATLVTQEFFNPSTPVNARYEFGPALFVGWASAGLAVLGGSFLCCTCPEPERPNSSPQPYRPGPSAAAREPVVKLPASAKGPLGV
Outline: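 Microscale thermophoresis at 25 °C with 1 μM Cy3-labeled, detergent-purified claudin (human claudin-19, mouse claudin-4 or trypsinized human claudin-1) in HEPES pH 7.4/100 mM NaCl buffer. Test compound dissolved in DMSO and titrated from 135 μM to 4.1 nM. Affinity derived from duplicate acquisitions.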

[9] = tested on: pSrc, pAkt, Bcl2, Bcl-xL, survivin, cleaved PARP in SW620 and SW480^cld1 cells; assay: Immunoblotting of signaling and apoptosis markers; type: cell-based, human; conditions: PDS-0330 12.5 and 25μM
Outline: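 Treated cells (vehicle or 12.5 and 25 μM) lysed. 10–30 μg protein per lane resolved by SDS-PAGE and immunoblotted, with enhanced chemiluminescence detection on film. Antibodies included p-Src (Tyr416), pAkt and total Akt, with GAPDH or β-actin as loading reference.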

O=C(NC(=S)Nc1ccc(-c2nc3ccccc3o2)cc1)c1ccc2ccccc2c1 [PDS-0330, N-((4-(benzo[d]oxazol-2-yl)phenyl)carbamothioyl)-2-naphthamide]
impact on SW480 cells [1]: no significant impact
resistance to anoikis [2]: dramatically reduced the resistance to anoikis
resistance to anoikis [3]: not affecting
resistance to anoikis [4]: not affecting
cell invasion [5]: significantly inhibited
apoptosis in tumors (cleaved PARP, BclxL, survivin) ([6]; PDS-0330 5mg/Kg and 10mg/Kg): increase in apoptosis
proliferation in tumors (Ki67) ([6]; PDS-0330 5mg/Kg and 10mg/Kg): reduced proliferation
tumor volume and weight ([6]; PDS-0330 5mg/Kg and 10mg/Kg vs vehicle): significant reduction
drug remaining after 60 min ([7]; HLM, phase I metabolism, 60 min): 90%
metabolism in the presence of HLM ([7]; phase I): < 15%
Kd [8]: 157 µM and ≥ 100 µM
Akt activation [9]: suppressing Akt activation
Bcl-2 and Bcl-xL expression [9]: inhibiting
anti-apoptotic proteins Bcl2, Bcl-xL and Survivin ([9]; SW480^cld1 and SW620): decrease
apoptotic protein cleaved PARP ([9]; SW480^cld1 and SW620): increase
Src phosphorylation ([9]; SW620 and SW480^cld1): prevents Src phosphorylation
